ChEMBL document CHEMBL5352471, “Design, synthesis, and pharmacological evaluations of pyrrolo[1,2-a]quinoxaline-based derivatives as potent and selective sirt6 activators” (Eur J Med Chem, 2023)
Active and inactive are the calls of the source. No cut-off for these calls is given here.

Assays:
[1] = target: T1, NAD-dependent protein deacylase sirtuin-6 (Homo sapiens, UniProt Q8N6T7); experiment: Activation of his6-tagged SIRT6 (unknown origin) assessed as fold activation using H3K9Ac peptide substrate incubated for 30 mins; settings: filed as activator
[2] = Oral bioavailability in C57BL/6J mouse at 20 to 30 mg/kg, iv measured upto 24 hrs by LC-MS/MS analysis; format: ADME, organism-based; settings: in vivo, dose 20-30 mg/kg
SARS-CoV-2 = experiment: Antiviral activity against SARS-CoV-2 infected in human A549-ACE2 cells assessed as viral growth inhibition; format: functional, organism-based; settings: Severe acute respiratory syndrome coronavirus 2, A549-ACE2
[3] = Cytotoxicity against human A549-ACE2 cells assessed as inhibition of cell growth measured for 48 hrs; format: functional
[4] = target: T1, NAD-dependent protein deacylase sirtuin-6; experiment: Activation of SIRT6 (unknown origin) deacetylase activity assessed as fold increase in maximal activation; settings: filed as activator
[5] = target: T2, NAD-dependent protein deacetylase sirtuin-2 (Homo sapiens) (UniProt Q8IXJ6); experiment: Activation of human SIRT2 (unknown origin) deacetylation activity using fluorogenic substrate measured upto 120 mins by microplate reader analysis
T2 sequence (whole entry): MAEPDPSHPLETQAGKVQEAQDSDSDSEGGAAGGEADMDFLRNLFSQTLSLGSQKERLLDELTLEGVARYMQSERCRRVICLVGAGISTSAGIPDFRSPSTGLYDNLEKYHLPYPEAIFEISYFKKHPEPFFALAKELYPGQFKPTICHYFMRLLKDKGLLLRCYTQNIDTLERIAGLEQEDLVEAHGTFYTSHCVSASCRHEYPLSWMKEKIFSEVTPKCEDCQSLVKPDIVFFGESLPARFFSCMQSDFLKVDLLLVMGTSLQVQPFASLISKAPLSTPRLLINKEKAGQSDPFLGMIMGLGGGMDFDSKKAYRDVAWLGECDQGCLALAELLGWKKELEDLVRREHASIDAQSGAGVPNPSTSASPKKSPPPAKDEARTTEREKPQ
In short: (§1)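 Recombinant Sirt1 or Sirt2 was assayed with a kit fluoro-substrate peptide (0.1 mM stock), NAD+ (8 mM stock) and developer in a 25 µL reaction at room temperature. Fluorescence was read over 125 min, at Ex/Em 350/450 nm for Sirt1 and 490/530 nm for Sirt2.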

[6] = target: T3, NAD-dependent protein deacetylase sirtuin-1 (Homo sapiens) (UniProt Q96EB6); experiment: Activation of human SIRT1 (unknown origin) deacetylation activity using fluorogenic substrate measured upto 120 mins by microplate reader analysis; in short: as §1
T3 sequence (whole entry): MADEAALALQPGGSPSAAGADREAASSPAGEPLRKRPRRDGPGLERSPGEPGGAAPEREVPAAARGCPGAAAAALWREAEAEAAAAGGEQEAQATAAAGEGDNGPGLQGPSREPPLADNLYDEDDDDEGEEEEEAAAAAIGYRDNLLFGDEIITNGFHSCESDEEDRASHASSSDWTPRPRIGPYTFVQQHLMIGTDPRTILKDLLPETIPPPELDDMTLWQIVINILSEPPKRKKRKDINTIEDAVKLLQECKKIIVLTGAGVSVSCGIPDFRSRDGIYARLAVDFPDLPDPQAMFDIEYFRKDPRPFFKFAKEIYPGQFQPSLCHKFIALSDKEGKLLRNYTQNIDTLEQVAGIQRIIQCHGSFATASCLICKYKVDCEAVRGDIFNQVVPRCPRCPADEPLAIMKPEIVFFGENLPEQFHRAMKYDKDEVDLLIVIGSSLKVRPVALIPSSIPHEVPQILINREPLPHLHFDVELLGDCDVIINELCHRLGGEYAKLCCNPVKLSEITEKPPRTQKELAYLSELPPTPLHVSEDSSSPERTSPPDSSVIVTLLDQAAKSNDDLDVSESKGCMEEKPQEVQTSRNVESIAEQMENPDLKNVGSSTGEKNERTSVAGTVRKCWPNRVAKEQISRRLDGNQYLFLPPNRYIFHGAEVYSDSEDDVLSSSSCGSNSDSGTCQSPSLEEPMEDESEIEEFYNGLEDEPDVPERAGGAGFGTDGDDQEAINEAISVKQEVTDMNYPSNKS

[7] = target: NAD-dependent protein deacylase sirtuin-5, mitochondrial (Homo sapiens) (UniProt Q9NXA8); experiment: Activation of human SIRT5 (unknown origin) desuccinylation activity using fluorogenic substrate measured upto 120 mins by microplate reader analysis
[8] = target: T1, NAD-dependent protein deacylase sirtuin-6; experiment: Activation of recombinant SIRT6 (unknown origin) deacetylase activity using fluoro peptide as substrate by microplate reader analysis
[9] = target: T1, NAD-dependent protein deacylase sirtuin-6; experiment: Activation of SIRT6 (unknown origin) deacetylase activity assessed as fold activation; settings: filed as activator
In short: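 Recombinant Sirt6 was run in a fluorometric activity kit (FDL-type deacetylation) with a fluoro-substrate peptide (0.1 mM stock), NAD+ (8 mM stock) and developer in a 25 µL reaction at room temperature. Compounds were tested at 100 and 30 µM. Fluorescence was read at Ex/Em 490/530 nm over 125 min. Fold activation is given as mean ± SD from at least two independent experiments.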

T1 sequence (Q8N6T7 whole entry): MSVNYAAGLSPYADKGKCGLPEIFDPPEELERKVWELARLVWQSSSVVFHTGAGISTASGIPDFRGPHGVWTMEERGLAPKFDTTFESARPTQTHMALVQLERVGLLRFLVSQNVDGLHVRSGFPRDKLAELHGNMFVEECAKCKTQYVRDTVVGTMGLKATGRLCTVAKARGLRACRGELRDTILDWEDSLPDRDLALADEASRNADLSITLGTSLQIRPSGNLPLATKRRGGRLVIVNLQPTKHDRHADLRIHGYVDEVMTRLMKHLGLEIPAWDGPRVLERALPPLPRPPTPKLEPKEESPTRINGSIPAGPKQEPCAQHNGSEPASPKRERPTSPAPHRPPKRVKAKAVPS
NAD-dependent protein deacylase sirtuin-5, mitochondrial (Homo sapiens), sequence (Q9NXA8 37-310 limits assumed): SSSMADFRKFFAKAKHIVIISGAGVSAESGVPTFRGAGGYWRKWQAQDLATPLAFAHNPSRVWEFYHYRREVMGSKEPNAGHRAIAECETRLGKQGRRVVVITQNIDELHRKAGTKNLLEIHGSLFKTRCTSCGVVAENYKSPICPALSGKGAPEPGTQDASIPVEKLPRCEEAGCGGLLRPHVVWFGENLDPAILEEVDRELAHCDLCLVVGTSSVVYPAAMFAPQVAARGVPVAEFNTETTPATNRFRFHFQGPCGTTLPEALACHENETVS

## CCCCCCCC/C=C\CCCCCCCC(=O)NCCO
[1]
  fold change (FC): 2.1

## Cc1cc(F)c(Br)cc1NS(=O)(=O)c1ccc(NS(=O)(=O)c2cc(Cl)cc(Cl)c2)cc1CN1CCOC[C@H]1C
[2]
  bioavailability: 93%

## c1cncc(C2Nc3ccccc3-n3cccc32)c1 (stereo not drawn)
SARS-CoV-2
  EC50: 50 µM
[3]
  CC50: > 50 µM
[4]
  fold change (FC): 2

## CN(C)CCN1CCN(c2ncccc2C2Nc3ccccc3-n3cccc32)CC1 (stereo not drawn)
SARS-CoV-2
  EC50: 9.3 µM
[5]
  Activity: inactive
[6]
  Activity: inactive
[6]; filed as activator
  Activity: Active
[7]
  Activity: inactive
[8]
  EC50: 48.8 µM
[3]
  CC50: > 50 µM

## O=C(O)c1ccc2c(c1)C(=O)N(c1ccc(N(C(=O)c3c(Cl)cc(Cl)cc3Cl)C(=O)c3c(Cl)cc(Cl)cc3Cl)c(Cl)c1)C2=O
[9]
  fold change (FC): 4
